How the values were obtained:
[1] = target: Sigma non-opioid intracellular receptor 1 (Homo sapiens, UniProt Q99720); experiment: Displacement of (+)-[3H]-pentazocine from recombinant human sigma 1 receptor expressed in baculovirus infected Sf9 insect cell membranes after 90 mins by scintillation counting method
Procedure, shortened: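 Human σ1 cloned in pFastBac, baculovirus-expressed in Sf9 cells (infected at 4 x 10⁶ cells/mL, 27 °C, harvested 48 h); washed membranes, 2.5 µg protein per reaction in 50 mM Tris pH 8.0 with 10 nM [³H](+)-pentazocine and 8 competitor concentrations 10 pM–100 µM; 90 min at 37 °C; filtration on PEI-soaked glass fiber filters; scintillation counting; two or three independent experiments in triplicate.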

[2] = target: T1, Sigma intracellular receptor 2 (Rattus norvegicus, UniProt Q5U3Y7); experiment: Displacement of (+)-[3H]-ditolylguanidine from recombinant rat sigma 2 receptor expressed in rat PC12 cell membranes after 90 mins in presence of sigma 1 receptor blocker (+)-SKF-10047 by scintillation counting method
T1 sequence (Q5U3Y7 whole entry): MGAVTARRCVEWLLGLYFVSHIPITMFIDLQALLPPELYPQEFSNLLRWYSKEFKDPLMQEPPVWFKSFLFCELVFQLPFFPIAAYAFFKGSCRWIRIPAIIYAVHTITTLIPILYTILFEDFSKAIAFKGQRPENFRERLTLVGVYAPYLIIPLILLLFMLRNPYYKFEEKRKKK
Procedure, shortened: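 PC-12 cell membranes (12-30 µg protein per reaction) in 50 mM Tris pH 8.0 with 30 nM [³H]DTG plus 1.8 µM (+)-SKF-10,047 to block σ1 sites; competitor at graded concentrations; 90 min at 37 °C; filtration through 0.3% PEI-soaked glass fiber filters; scintillation counting; two or three independent experiments in triplicate.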

[3] = Selectivity ratio of Ki for recombinant rat sigma 2 receptor to Ki for recombinant human sigma 1 receptor

Sigma non-opioid intracellular receptor 1, sequence (Q99720 whole entry): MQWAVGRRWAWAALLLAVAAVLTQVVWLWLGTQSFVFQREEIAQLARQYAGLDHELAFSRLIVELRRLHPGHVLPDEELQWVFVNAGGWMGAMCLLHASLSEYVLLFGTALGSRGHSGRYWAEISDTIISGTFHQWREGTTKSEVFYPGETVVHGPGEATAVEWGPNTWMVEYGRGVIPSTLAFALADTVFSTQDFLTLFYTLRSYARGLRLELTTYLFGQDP

Row | Compound | Ki [1] [nM] | Ki [2] [nM] | Ratio Ki [3]
1 | CC(C)(C)c1ccc(CCCN2CCCCC2)cc1 | 1.5 | 31.5 | 21
2 | CC1CCN(CCCc2ccc(C(C)(C)C)cc2)CC1 | 5.4 | 13.8 | 3
3 | C[C@@H]1CN(CCCc2ccc(C(C)(C)C)cc2)C[C@@H](C)O1 (relative stereo) | 2.3 | 66.1 | 29
4 | CC(C)(C)c1ccc(CCCN2CCOCC2)cc1 | 2.6 | 930 | 360
5 | c1ccc(CCCN2CCOCC2)cc1 | 706 | 2020 | 3
6 | CC1CN(CCCc2ccc(C(C)(C)C)cc2)CC(C)O1 (mixture of isomers) | 8.4 | 77.9 | 9
7 | CC(Cc1ccc(C(C)(C)C)cc1)CN1C[C@@H](C)O[C@@H](C)C1 (some centres undefined) [FENPROPIMORPH] | – | 854 | –
